Converted amounts (≈) assume the structure as drawn.
Experiments:
Type in all cases: functional
Candida albicans = test: Antifungal activity against Candida albicans ATCC 10231 after 48 hrs by broth microdilution technique; conditions: ATCC 10231, 48 h
Method in brief: (§1)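 Yeasts were tested by CLSI broth microdilution in RPMI-1640 buffered to pH 7.0 with MOPS, with compound from 250 down to 0.98 in DMSO stocks. Trays were held at 30 °C in a moist, dark chamber. MIC100, the lowest concentration giving total visual inhibition against the growth control, was read by eye at 48 h.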

Saccharomyces cerevisiae = test: Antifungal activity against Saccharomyces cerevisiae ATCC 9763 after 48 hrs by broth microdilution technique; conditions: ATCC 9763, 48 h; method in brief: as §1
Cryptococcus neoformans = test: Antifungal activity against Cryptococcus neoformans ATCC 32264 after 48 hrs by broth microdilution technique; conditions: ATCC 32264, 48 h; method in brief: as §1
Aspergillus fumigatus = test: Antifungal activity against Aspergillus fumigatus ATCC 26934 after 48 hrs by broth microdilution technique; conditions: ATCC 26934, 48 h
Method in brief: (§2)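 Moulds and dermatophytes were run by CLSI broth microdilution in MOPS-buffered RPMI-1640 at pH 7.0. Aspergillus was incubated at 30 °C and dermatophytes at 28–30 °C, in a moist, dark chamber. MIC100, the lowest concentration with no visible growth, was read visually at a time set by growth of the control fungus.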

Aspergillus flavus = test: Antifungal activity against Aspergillus flavus ATCC 9170 after 48 hrs by broth microdilution technique; conditions: ATCC 9170, 48 h; method in brief: as §2
Aspergillus niger = test: Antifungal activity against Aspergillus niger ATCC 9029 after 48 hrs by broth microdilution technique; conditions: ATCC 9029, 48 h; method in brief: as §2
Nannizzia gypsea = test: Antifungal activity against Microsporum gypseum CCC 115 after 48 hrs by broth microdilution technique; conditions: CCC 115, 48 h; method in brief: as §2
Trichophyton rubrum = test: Antifungal activity against Trichophyton rubrum CCC 113 after 48 hrs by broth microdilution technique; conditions: CCC 113, 48 h
[1] = tested on: Trichophyton mentagrophytes; test: Antifungal activity against Trichophyton mentagrophytes ATCC 9972 after 48 hrs by broth microdilution technique; conditions: ATCC 9972, 48 h; method in brief: as §2

| SMILES | MFC (Candida albicans) [µg/mL] | MIC (Candida albicans) [µg/mL] | MFC (Saccharomyces cerevisiae) [µg/mL] | MIC (Saccharomyces cerevisiae) [µg/mL] | MFC (Cryptococcus neoformans) [µg/mL] | MIC (Cryptococcus neoformans) [µg/mL] | MFC (Aspergillus fumigatus) [µg/mL] | MIC (Aspergillus fumigatus) [µg/mL] | MFC (Aspergillus flavus) [µg/mL] | MIC (Aspergillus flavus) [µg/mL] | MFC (Aspergillus niger) [µg/mL] | MIC (Aspergillus niger) [µg/mL] | MFC (Nannizzia gypsea) [µg/mL] | MIC (Nannizzia gypsea) [µg/mL] | MFC (Trichophyton rubrum) [µg/mL] | MIC (Trichophyton rubrum) [µg/mL] | MFC [1] [µg/mL] | MIC [1] [µg/mL] |
| --- | --- | --- | --- | --- | --- | --- | --- | --- | --- | --- | --- | --- | --- | --- | --- | --- | --- | --- |
| C(=C\c1ccc2ccccc2n1)/c1cccnc1 | > 250 | 250 (≈ 1080 µM) | > 250 | 250 (≈ 1080 µM) | 250 (≈ 1080 µM) | 125 (≈ 538 µM) | > 250 | 125 (≈ 538 µM) | > 250 | 125 (≈ 538 µM) | > 250 | 125 (≈ 538 µM) | 250 (≈ 1080 µM) | 62 (≈ 267 µM) | 250 (≈ 1080 µM) | 62 (≈ 267 µM) | 250 (≈ 1080 µM) | 62 (≈ 267 µM) |
| Clc1ccc2nc(-c3cccnc3)ccc2c1 | – | > 250 | – | > 250 | 125 (≈ 519 µM) | 62 (≈ 258 µM) | – | > 250 | – | > 250 | – | > 250 | 125 (≈ 519 µM) | 31 (≈ 129 µM) | 125 (≈ 519 µM) | 31 (≈ 129 µM) | 125 (≈ 519 µM) | 31 (≈ 129 µM) |

From ChEMBL document CHEMBL2157922, “Synthesis and antifungal activity of diverse C-2 pyridinyl and pyridinylvinyl substituted quinolines” (2012)
